Source: ChEMBL document CHEMBL3045454, “Synthesis and fungicidal activity of aryl carbamic acid-5-aryl-2-furanmethyl ester” (2010)

How the values were obtained:
Corynespora cassiicola [1] = test: Fungicidal activity Corynespora cassiicola assessed as inhibition of mycelium growth at 50 mg/L at 24 degC measured after 2 days; type: functional; settings: 48 h
Method in brief: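 Mycelial growth assay on potato dextrose agar. The compound, as a 50 mg L^-1 DMF solution, is mixed into the PDA and a fungus cake is placed on it. DMF serves as blank. Plates are incubated at 24 ± 0.5 °C for 2 days. Mycelial diameters are measured and the inhibitory rate is calculated from them. Three replicates.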

Plutella xylostella [2] = test: Insecticidal activity against Plutella xylostella (diamondback moth) assessed as mortality at 600 mg/L measured after 72 hr; type: functional
Culex pipiens pallens = test: Larvicidal activity against fourth-instar Culex pipiens pallens (mosquito) assessed as mortality at 2000 mg/L measured after 8 days; type: functional; settings: 192 h
Method in brief: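 Twenty fourth-instar Culex pipiens pallens larvae are placed in 10 mL of the test solution (acetone/distilled water, final 2000 mg L^-1) and reared for 8 days. Mortality is recorded as percent dead. Acetone serves as blank. Four replicates.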

Botrytis cinerea = test: Fungicidal activity Botrytis cinerea assessed as inhibition of mycelium growth at 50 mg/L at 24 degC measured after 2 days; settings: 48 h
Fusarium oxysporum = test: Fungicidal activity Fusarium oxysporum assessed as inhibition of mycelium growth at 50 mg/L at 24 degC measured after 2 days; settings: 48 h
Corynespora cassiicola [3] = test: Fungicidal activity Corynespora cassiicola assessed as inhibition of mycelium growth at 50 mg/L at 24 degC measured after 2 days; settings: 48 h
Plutella xylostella [4] = test: Insecticidal activity against Plutella xylostella assessed as mortality at 5 mg/L measured after 72 hr; type: functional

SMILES	inhibition at 50 µg/mL (Corynespora cassiicola [1]) [%]	mortality at 600 µg/mL (Plutella xylostella [2]) [%]	mortality at 2000 µg/mL (Culex pipiens pallens) [%]	inhibition at 50 µg/mL (Botrytis cinerea) [%]	inhibition at 50 µg/mL (Fusarium oxysporum) [%]	inhibition at 50 µg/mL (Corynespora cassiicola [3]) [%]	mortality at 5 µg/mL (Plutella xylostella [4]) [%]
O=C(NC(=O)c1ccccc1Cl)OCc1ccc(-c2ccc(Br)cc2)o1	50.2	0	10	34.4	10.2	59.9	–
O=C(NC(=O)c1ccccc1Cl)OCc1ccc(-c2cccc(F)c2)o1	53.3	0	10	48.9	14.5	37.3	–
O=C(NC(=O)c1c(F)cccc1F)OCc1ccc(-c2cccc(F)c2)o1	38.4	0	10	60.4	7.63	31.5	–
O=C(NC(=O)c1ccccc1Cl)OCc1ccc(-c2ccc(Cl)cc2)o1	75.5	0	10	55.1	14.5	66	–
N#Cc1c(Cl)c(Cl)c(Cl)c(C#N)c1Cl [CHLOROTHALONIL]	–	–	–	–	–	23.3	–
Cc1cc(C)nc(Nc2ccccc2)n1 [PYRIMETHANIL]	–	–	–	48.9	–	–	–
O=C(NC(=O)c1c(F)cccc1F)OCc1ccc(-c2ccc(F)cc2)o1	56	10	0	58.5	49.4	22.1	–
O=C(NC(=O)c1c(F)cccc1F)OCc1ccc(-c2ccccc2F)o1	–	0	0	70.4	44.6	44.5	–
O=C(NC(=O)c1c(F)cccc1F)OCc1ccc(-c2cccc(Cl)c2)o1	–	0	10	63.5	45.4	50.5	–
O=C(NC(=O)c1c(Cl)cccc1Cl)OCc1ccc(-c2ccccc2Br)o1	79.2	0	0	44.8	42.3	39.9	–
N#Cc1nn(-c2c(Cl)cc(C(F)(F)F)cc2Cl)c(N)c1[S+]([O-])C(F)(F)F (stereo unspecified) [FIPRONIL]	–	–	–	–	–	–	100
O=C(NC(=O)c1c(Cl)cccc1Cl)OCc1ccc(-c2cccc(Cl)c2)o1	53.3	10	10	13	14.5	19	–
O=C(NC(=O)c1c(F)cccc1F)OCc1ccc(-c2ccccc2Br)o1	–	10	20	54.3	42.3	52.2	–
O=C(NC(=O)c1c(Cl)cccc1Cl)OCc1ccc(-c2ccc(F)cc2F)o1	63.3	1	10	27.9	15.9	16	–
O=C(NC(=O)c1c(Cl)cccc1Cl)OCc1ccc(-c2ccccc2F)o1	70.4	10	0	57.3	1.5	36	–
O=C(NC(=O)c1c(F)cccc1F)OCc1ccc(-c2ccc(F)cc2F)o1	–	0	10	64	44.6	42.5	–

SMILES	inhibition at 50 µg/mL (Corynespora cassiicola [1]) [%]	mortality at 600 µg/mL (Plutella xylostella [2]) [%]	mortality at 2000 µg/mL (Culex pipiens pallens) [%]	inhibition at 50 µg/mL (Botrytis cinerea) [%]	inhibition at 50 µg/mL (Fusarium oxysporum) [%]	inhibition at 50 µg/mL (Corynespora cassiicola [3]) [%]	mortality at 5 µg/mL (Plutella xylostella [4]) [%]
O=C(NC(=O)c1ccccc1Cl)OCc1ccc(-c2cccc(Cl)c2)o1	38.6	0	0	24.1	-3.03	24.9	–
O=C(NC(=O)c1ccccc1Cl)OCc1ccc(-c2ccc(F)cc2)o1	60.6	0	10	40.6	4.46	38.6	–
COC(=O)NC(=S)Nc1ccccc1NC(=S)NC(=O)OC [THIOPHANATE METHYL]	–	–	–	–	34.2	–	–
O=C(NC(=O)c1c(Cl)cccc1Cl)OCc1ccc(-c2ccc(Br)cc2)o1	64.7	0	10	52.8	32.8	54.4	–
O=C(NC(=O)c1c(Cl)cccc1Cl)OCc1ccc(-c2cccc(F)c2)o1	62	20	10	32.6	8.82	12.9	–
O=C(NC(=O)c1c(F)cccc1F)OCc1ccc(-c2ccccc2Cl)o1	36.6	0	0	66.6	41.2	43.5	–
O=C(NC(=O)c1c(Cl)cccc1Cl)OCc1ccc(-c2ccc(F)cc2)o1	72.7	0	0	37.1	35.3	37.3	–
O=C(NC(=O)c1ccccc1Cl)OCc1ccc(-c2ccccc2Cl)o1	69.8	0	20	25	0	43.8	–
O=C(NC(=O)c1ccccc1Cl)OCc1ccc(-c2ccccc2Br)o1	67.3	0	0	54.3	25.2	42.5	–
O=C(NC(=O)c1c(F)cccc1F)OCc1ccc(-c2ccc(Br)cc2)o1	63.3	10	0	62.2	7.38	57.8	–
CC(C)(C)N(NC(=O)c1ccccc1)C(=O)c1ccccc1 [RH-5849]	–	–	0	–	–	–	–
O=C(NC(=O)c1ccccc1Cl)OCc1ccc(-c2ccccc2F)o1	65.3	0	10	34.4	1.5	26.3	–
O=C(NC(=O)c1c(F)cccc1F)OCc1ccc(-c2ccc(Cl)cc2)o1	–	0	10	100	92.3	71.6	–
O=C(NC(=O)c1c(Cl)cccc1Cl)OCc1ccc(-c2ccccc2Cl)o1	83.1	0	0	41.4	35.3	34.7	–
O=C(NC(=O)c1c(Cl)cccc1Cl)OCc1ccc(-c2ccc(Cl)cc2)o1	67.9	10	0	48.1	44.6	33.3	–
